# Results: ChEMBL document CHEMBL1151705, “Novel azalides derived from 16-membered macrolides. Part II: Isolation of the linear 9-formylcarboxylic acid and its sequential macrocyclization with an amino alcohol or an azidoamine” (2008)
# Legend:
# Type in all cases: functional
# Staphylococcus aureus [1] = experiment: Antimicrobial activity against drug-susceptible Staphylococcus aureus 2 after 20 hrs by agar dilution method
# How it was run: (§1)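 Agar dilution MIC. S. aureus seed culture was grown in sensitivity test broth. Cell suspension (about 10⁶ CFU/ml) was inoculated onto sensitivity disk agar with 5% horse blood and incubated at 37 °C for 20 h. MIC was the lowest drug concentration that prevented visible growth.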
# Staphylococcus aureus [2] = experiment: Antimicrobial activity against Staphylococcus aureus 5 expressing inducible ermB after 20 hrs by agar dilution method; how it was run: as §1
# Moraxella catarrhalis [3] = experiment: Antimicrobial activity against drug-susceptible Moraxella catarrhalis 2 after 20 hrs by agar dilution method
# How it was run: (§2)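 Streptococci, H. influenzae and M. catarrhalis were precultured on blood agar plates. Suspensions of about 10⁶ CFU/ml were inoculated onto sensitivity disk agar supplemented with 5% horse blood and incubated at 37 °C for 20 h. MIC was read as the lowest drug concentration with no visible growth.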
# Moraxella catarrhalis [4] = experiment: Antimicrobial activity against drug-susceptible Moraxella catarrhalis 1 after 20 hrs by agar dilution method; how it was run: as §2
# Staphylococcus aureus [5] = experiment: Antimicrobial activity against drug-susceptible Staphylococcus aureus 3 after 20 hrs by agar dilution method; how it was run: as §1
# Streptococcus pneumoniae [6] = experiment: Antimicrobial activity against Streptococcus pneumoniae 7 expressing inducible ermB after 20 hrs by agar dilution method; how it was run: as §2
# Haemophilus influenzae [7] = experiment: Antimicrobial activity against drug-susceptible Haemophilus influenzae 4 after 20 hrs by agar dilution method; how it was run: as §2
# Streptococcus pneumoniae [8] = experiment: Antimicrobial activity against Streptococcus pneumoniae 10 expressing mefA after 20 hrs by agar dilution method; how it was run: as §2
# Streptococcus pyogenes [9] = experiment: Antimicrobial activity against drug-susceptible Streptococcus pyogenes 1 after 20 hrs by agar dilution method; how it was run: as §2
# Streptococcus pneumoniae [10] = experiment: Antimicrobial activity against drug-susceptible Streptococcus pneumoniae DP1 Type1 after 20 hrs by agar dilution method; how it was run: as §2
# Streptococcus pneumoniae [11] = experiment: Antimicrobial activity against Streptococcus pneumoniae 6 constitutively expressing ermB after 20 hrs by agar dilution method; settings: Streptococcus pneumoniae, 20 h; read-out: MIC; how it was run: as §2
# Streptococcus pneumoniae [12] = experiment: Antimicrobial activity against Streptococcus pneumoniae 9 expressing mefA after 20 hrs by agar dilution method; how it was run: as §2
# Streptococcus pneumoniae [13] = experiment: Antimicrobial activity against Streptococcus pneumoniae 8 expressing inducible ermB after 20 hrs by agar dilution method; how it was run: as §2
# Streptococcus pyogenes [14] = experiment: Antimicrobial activity against Streptococcus pyogenes 3 expressing mefA after 20 hrs by agar dilution method; how it was run: as §2
# Staphylococcus aureus [15] = experiment: Antimicrobial activity against Staphylococcus aureus 4 constitutively expressing ermA after 20 hrs by agar dilution method; how it was run: as §1
# Haemophilus influenzae [16] = experiment: Antimicrobial activity against drug-susceptible Haemophilus influenzae 2 after 20 hrs by agar dilution method; how it was run: as §2
# Staphylococcus aureus [17] = experiment: Antimicrobial activity against Staphylococcus aureus 6 expressing inducible ermB after 20 hrs by agar dilution method; how it was run: as §1
# Streptococcus pneumoniae [18] = experiment: Antimicrobial activity against drug-susceptible Streptococcus pneumoniae 3 after 20 hrs by agar dilution method; how it was run: as §2
# Staphylococcus aureus [19] = experiment: Antimicrobial activity against drug-susceptible Staphylococcus aureus 209P JC-1 after 20 hrs by agar dilution method; how it was run: as §1
# Streptococcus pneumoniae [20] = experiment: Antimicrobial activity against drug-susceptible Streptococcus pneumoniae 2 after 20 hrs by agar dilution method; how it was run: as §2
# Streptococcus pyogenes [21] = experiment: Antimicrobial activity against Streptococcus pyogenes 2 constitutively expressing ermB after 20 hrs by agar dilution method; how it was run: as §2
# Streptococcus pneumoniae [22] = experiment: Antimicrobial activity against Streptococcus pneumoniae 5 constitutively expressing ermB/mefA after 20 hrs by agar dilution method; settings: Streptococcus pneumoniae, 20 h; read-out: MIC; how it was run: as §2
# Haemophilus influenzae [23] = experiment: Antimicrobial activity against drug-susceptible Haemophilus influenzae 1 after 20 hrs by agar dilution method; how it was run: as §2
# Haemophilus influenzae [24] = experiment: Antimicrobial activity against drug-susceptible Haemophilus influenzae 3 after 20 hrs by agar dilution method; how it was run: as §2
# Streptococcus pneumoniae [25] = experiment: Antimicrobial activity against Streptococcus pneumoniae 4 constitutively expressing ermB after 20 hrs by agar dilution method; settings: Streptococcus pneumoniae, 20 h; read-out: MIC; how it was run: as §2
# [26] = Staphylococcus aureus, 20 h, read-out: MIC
# [27] = Moraxella catarrhalis, 20 h, read-out: MIC
# [28] = Streptococcus pneumoniae, 20 h, read-out: MIC
# [29] = Haemophilus influenzae, 20 h, read-out: MIC
# [30] = Streptococcus pyogenes, 20 h, read-out: MIC
# [31] = Staphylococcus aureus, 209P, 20 h, read-out: MIC
structure (smiles),measurement,setting,value
CCOC(=O)[C@H]1[C@H](C)O[C@@H](O[C@H]2[C@H](N(C)C)[C@@H](O)[C@H](O[C@H]3[C@@H](CC=O)C[C@@H](C)[C@@H](O)CN(C)CCC[C@H](CCCc4ccnc5ccccc45)OC(=O)C[C@@H](OC(=O)CC)[C@@H]3OC)O[C@@H]2C)C[C@@]1(C)O,MIC,Staphylococcus aureus [1]; [26],1 µg/mL
same,MIC,Staphylococcus aureus [2]; [26],0.5 µg/mL
same,MIC,Moraxella catarrhalis [3]; [27],2 µg/mL
same,MIC,Moraxella catarrhalis [4]; [27],2 µg/mL
same,MIC,Staphylococcus aureus [5]; [26],0.25 µg/mL
same,MIC,Streptococcus pneumoniae [6]; [28],8 µg/mL
same,MIC,Haemophilus influenzae [7]; [29],16 µg/mL
same,MIC,Streptococcus pneumoniae [8]; [28],0.06 µg/mL
same,MIC,Streptococcus pyogenes [9]; [30],0.06 µg/mL
same,MIC,Streptococcus pneumoniae [10]; [28],0.03 µg/mL
same,MIC,Streptococcus pneumoniae [11],> 128 µg/mL
same,MIC,Streptococcus pneumoniae [12]; [28],0.06 µg/mL
same,MIC,Streptococcus pneumoniae [13]; [28],8 µg/mL
same,MIC,Streptococcus pyogenes [14]; [30],0.5 µg/mL
same,MIC,Staphylococcus aureus [15],> 128 µg/mL
same,MIC,Haemophilus influenzae [16]; [29],4 µg/mL
same,MIC,Staphylococcus aureus [17],0.5 µg/mL
same,MIC,Streptococcus pneumoniae [18]; [28],0.06 µg/mL
same,MIC,Staphylococcus aureus [19]; [31],0.5 µg/mL
same,MIC,Streptococcus pneumoniae [20]; [28],0.06 µg/mL
same,MIC,Streptococcus pyogenes [21],> 128 µg/mL
same,MIC,Streptococcus pneumoniae [22],> 128 µg/mL
same,MIC,Haemophilus influenzae [23]; [29],32 µg/mL
same,MIC,Haemophilus influenzae [24]; [29],16 µg/mL
same,MIC,Streptococcus pneumoniae [25],> 128 µg/mL
CCOC(=O)[C@H]1[C@H](C)O[C@@H](O[C@H]2[C@H](N(C)C)[C@@H](O)[C@H](O[C@H]3[C@@H](CC=O)C[C@@H](C)[C@@H](O)CN(C)CCC(C/C=C/c4cnc5ccccc5c4)NC(=O)C[C@@H](OC(=O)CC)[C@@H]3OC)O[C@@H]2C)C[C@@]1(C)O (stereo in doubt; form 1),MIC,Staphylococcus aureus [1]; [26],1 µg/mL
same,MIC,Staphylococcus aureus [2]; [26],0.5 µg/mL
same,MIC,Moraxella catarrhalis [3]; [27],2 µg/mL
same,MIC,Moraxella catarrhalis [4],2 µg/mL
same,MIC,Staphylococcus aureus [5]; [26],0.25 µg/mL
same,MIC,Streptococcus pneumoniae [6],32 µg/mL
same,MIC,Haemophilus influenzae [7]; [29],16 µg/mL
same,MIC,Streptococcus pneumoniae [8]; [28],0.13 µg/mL
same,MIC,Streptococcus pyogenes [9]; [30],0.25 µg/mL
same,MIC,Streptococcus pneumoniae [10],0.06 µg/mL
same,MIC,Streptococcus pneumoniae [11],> 128 µg/mL
same,MIC,Streptococcus pneumoniae [12],0.13 µg/mL
same,MIC,Streptococcus pneumoniae [13],32 µg/mL
same,MIC,Streptococcus pyogenes [14],1 µg/mL
same,MIC,Staphylococcus aureus [15],> 128 µg/mL
same,MIC,Haemophilus influenzae [16]; [29],2 µg/mL
same,MIC,Staphylococcus aureus [17],1 µg/mL
same,MIC,Streptococcus pneumoniae [18]; [28],0.13 µg/mL
same,MIC,Staphylococcus aureus [19]; [31],0.5 µg/mL
same,MIC,Streptococcus pneumoniae [20]; [28],0.13 µg/mL
same,MIC,Streptococcus pyogenes [21],> 128 µg/mL
same,MIC,Streptococcus pneumoniae [22],> 128 µg/mL
same,MIC,Haemophilus influenzae [23]; [29],32 µg/mL
same,MIC,Haemophilus influenzae [24]; [29],16 µg/mL
same,MIC,Streptococcus pneumoniae [25],> 128 µg/mL
CCOC(=O)[C@H]1[C@H](C)O[C@@H](O[C@H]2[C@H](N(C)C)[C@@H](O)[C@H](O[C@H]3[C@@H](CC=O)C[C@@H](C)[C@@H](O)CN(C)CCC[C@H](CCCc4cnc5ccccc5c4)OC(=O)C[C@@H](OC(=O)CC)[C@@H]3OC)O[C@@H]2C)C[C@@]1(C)O,MIC,Staphylococcus aureus [1]; [26],0.25 µg/mL
same,MIC,Staphylococcus aureus [2]; [26],0.13 µg/mL
same,MIC,Moraxella catarrhalis [3]; [27],1 µg/mL
same,MIC,Moraxella catarrhalis [4]; [27],1 µg/mL
same,MIC,Staphylococcus aureus [5]; [26],0.13 µg/mL
same,MIC,Streptococcus pneumoniae [6]; [28],4 µg/mL
same,MIC,Haemophilus influenzae [7]; [29],8 µg/mL
same,MIC,Streptococcus pneumoniae [8]; [28],0.015 µg/mL
same,MIC,Streptococcus pyogenes [9]; [30],0.015 µg/mL
same,MIC,Streptococcus pneumoniae [10]; [28],< 0.008 µg/mL
same,MIC,Streptococcus pneumoniae [11],128 µg/mL
same,MIC,Streptococcus pneumoniae [12]; [28],0.015 µg/mL
same,MIC,Streptococcus pneumoniae [13]; [28],4 µg/mL
same,MIC,Streptococcus pyogenes [14]; [30],0.13 µg/mL
same,MIC,Staphylococcus aureus [15],> 128 µg/mL
same,MIC,Haemophilus influenzae [16]; [29],2 µg/mL
same,MIC,Staphylococcus aureus [17],0.25 µg/mL
same,MIC,Streptococcus pneumoniae [18]; [28],< 0.008 µg/mL
same,MIC,Staphylococcus aureus [19]; [31],0.13 µg/mL
same,MIC,Streptococcus pneumoniae [20]; [28],0.015 µg/mL
same,MIC,Streptococcus pyogenes [21],> 128 µg/mL
same,MIC,Streptococcus pneumoniae [22],128 µg/mL
same,MIC,Haemophilus influenzae [23]; [29],32 µg/mL
same,MIC,Haemophilus influenzae [24]; [29],8 µg/mL
same,MIC,Streptococcus pneumoniae [25],128 µg/mL
CCOC(=O)[C@H]1[C@H](C)O[C@@H](O[C@H]2[C@H](N(C)C)[C@@H](O)[C@H](O[C@H]3[C@@H](CC=O)C[C@@H](C)[C@@H](O)CN(C)CCC(C/C=C/c4cnc5ccccc5c4)NC(=O)C[C@@H](OC(=O)CC)[C@@H]3OC)O[C@@H]2C)C[C@@]1(C)O (stereo in doubt; form 2),MIC,Staphylococcus aureus [1],2 µg/mL
same,MIC,Staphylococcus aureus [2],1 µg/mL
same,MIC,Moraxella catarrhalis [3],4 µg/mL
same,MIC,Moraxella catarrhalis [4],8 µg/mL
same,MIC,Staphylococcus aureus [5],0.5 µg/mL
same,MIC,Streptococcus pneumoniae [6],>128 µg/mL
same,MIC,Haemophilus influenzae [7],32 µg/mL
same,MIC,Streptococcus pneumoniae [8],0.25 µg/mL
same,MIC,Streptococcus pyogenes [9],0.5 µg/mL
same,MIC,Streptococcus pneumoniae [10],0.13 µg/mL
same,MIC,Streptococcus pneumoniae [12],0.5 µg/mL
same,MIC,Streptococcus pneumoniae [13],>128 µg/mL
same,MIC,Streptococcus pyogenes [14],4 µg/mL
same,MIC,Haemophilus influenzae [16],4 µg/mL
same,MIC,Streptococcus pneumoniae [18],0.25 µg/mL
same,MIC,Staphylococcus aureus [19],1 µg/mL
same,MIC,Streptococcus pneumoniae [20],0.25 µg/mL
same,MIC,Haemophilus influenzae [23],64 µg/mL
same,MIC,Haemophilus influenzae [24],16 µg/mL
